Test results: ChEMBL document CHEMBL1795206, “Selective non zinc binding inhibitors of MMP13” (Bioorg Med Chem Lett, 2011)

Legend:
[1] = Chemical stability of the compound assessed as half life at pH 4 to 10; assay type: physicochemical; details: buffer
[2] = Photolytic stability of the compound in phosphate buffer at pH 7 up to 4 hrs by LC-UV-MS analysis; assay type: physicochemical; details: pH 7, 4 h
[3] = Intrinsic clearance in human liver microsomes; assay type: ADME, Microsome
[4] = Intrinsic clearance in Sprague-Dawley rat hepatocytes measured per 10^6 cells; assay type: ADME, cell-based, Liver, Hepatocyte
[5] = Clearance in rat at 2 mg/kg, iv; assay type: ADME, organism-based; parameters: dose 2 mg/kg, route intravenous; details: in vivo
How it was run: (§1)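 Rats dosed intravenously at 2 mg/kg, n = 2 animals. Clearance is reported in ml/min/kg, half-life in h and steady-state volume of distribution in l/kg.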

[6] = Half life in rat at 2 mg/kg, iv; assay type: ADME, organism-based; parameters: dose 2 mg/kg, route intravenous; details: in vivo; how it was run: as §1
[7] = Volume of distribution at steady state in rat at 2 mg/kg, iv; assay type: ADME, organism-based; parameters: dose 2 mg/kg, route intravenous; details: in vivo, read-out: Vdss; how it was run: as §1

SMILES	half-life [1]	Stability [2]	further results
O=C(NCc1ccncc1)c1ccc(Oc2ccccc2)cc1	> 41.7 days	Stable	–
O=C(NCc1ccncc1)c1ccc(OCc2ccccc2)cc1	> 41.7 days	Stable	–
O=C(NCc1ccncc1)c1ccc(Oc2ccc(C#C[C@]3(O)CN4CCC3CC4)cc2)cc1	> 41.7 days	Stable	–
Cc1ccc(Oc2ccc(C(=O)NCC3CCCCC3)cc2)cc1	> 41.7 days	–	–
COc1ccc(C(=O)NCc2ccncc2)cc1	> 41.7 days	Stable	–
O=C(NCc1ccncc1)c1ccc(-c2ccccc2)cc1	> 41.7 days	Stable	–
O=C(NCc1ccncc1)c1ccc(OCCc2ccccc2)cc1	> 41.7 days	Stable	–
COc1cc(Oc2ccc(C(=O)NCc3ccncc3)cc2)ccc1[N+](=O)[O-]	> 41.7 days	Stable	–
N#Cc1ccccc1Oc1ccc(C(=O)NCc2ccncc2)cc1	> 41.7 days	Stable	–
O=C(NCc1ccncc1)c1ccc(Oc2ccc(/C=C/C3=CN4CCC3CC4)cc2)cc1	> 41.7 days	Stable	–
O=C(NCc1ccncc1)c1ccc(Oc2ccc(C#C[C@@]3(O)CN4CCC3CC4)cc2)cc1	> 41.7 days	Stable	–
O=C(NCc1ccncn1)c1ccc(Oc2ccc(C#C[C@]3(O)CN4CCC3CC4)cc2)cc1	> 41.7 days	Stable	microsomal CLint [3]: < 2 µL/min/mg; hepatocyte CLint [4]: 3 µL/min/1e6 cells; clearance [5]: 17 mL/min/kg; half-life [6]: 0.1 days; Vd [7]: 2.4 L/kg
O=C(NCc1ccncn1)c1ccc(Oc2ccc(C#C[C@@]3(O)CN4CCC3CC4)cc2)cc1	> 41.7 days	Stable	–
O=C(NCc1ccncn1)c1ccc(Oc2ccc(CCC3(O)CN4CCC3CC4)cc2)cc1 (stereo not given)	> 41.7 days	Stable	–
O=C(NCc1ccncn1)c1ccc(Oc2ccc(/C=C/C3(O)CN4CCC3CC4)cc2)cc1 (stereo not given)	> 41.7 days	Stable	–
COC1(C#Cc2ccc(Oc3ccc(C(=O)NCc4ccncn4)cc3)cc2)CN2CCC1CC2 (stereo not given)	> 41.7 days	Stable	–
O=C(NCc1ccncn1)c1ccc(Oc2ccc(/C=C/C3=CN4CCC3CC4)cc2)cc1	> 41.7 days	Stable	–
O=C(NCc1ccncc1)c1ccc(Oc2ccc(C#CC3(O)CN4CCC3CC4)cc2)cc1 (racemic)	> 41.7 days	Stable	–

Continued, in another order:

half-life [1]	Stability [2]	SMILES	further results
> 41.7 days	–	Cc1ccc(Oc2ccc(C(=O)NCc3ccncc3)cc2)cc1	–
> 41.7 days	–	Cc1ccc(Oc2ccc(C(=O)NCc3cccnc3)cc2)cc1	–
> 41.7 days	–	Cc1ccc(Oc2ccc(C(=O)NCc3ccccc3)cc2)cc1	–
> 41.7 days	–	COc1cccc(CNC(=O)c2ccc(Oc3ccc(C)cc3)cc2)c1	–
> 41.7 days	–	Cc1ccc(Oc2ccc(C(=O)N(C)Cc3ccncc3)cc2)cc1	–
> 41.7 days	–	Cc1ccc(Oc2ccc(C(=O)NCCc3ccncc3)cc2)cc1	–
> 41.7 days	–	Cc1ccc(Oc2ccc(C(=O)NCCO)cc2)cc1	–
> 41.7 days	Stable	Cc1ccc(Oc2ccc(C(=O)NCCCN(C)C)cc2)cc1	–
> 41.7 days	Stable	CNC(=O)c1ccc(Oc2ccc(C)cc2)cc1	–
> 41.7 days	Stable	O=C(NCc1ccncc1)c1ccc(Oc2ccc([N+](=O)[O-])cc2)cc1	–
> 41.7 days	Stable	CNC(=O)c1ccc(Oc2ccc(C(=O)NCc3ccncc3)cc2)cc1	–
